Laboratory results: ChEMBL document CHEMBL3046830, “Isolation and identification of secondary metabolites of Clitocybe nuda responsible for inhibition of zoospore germination of Phytophthora capsici” (2012)
Active and inactive are the calls of the source. The calls are words filed in the database; no cut-off is given here.

Key:
Format in all cases: functional
Phytophthora capsici [1] = assay: Antimicrobial activity against Phytophthora capsici PCM81 assessed as zoospore germination at 500 ppm at 24 degC for 8 hr
In short: (§1)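 P. capsici PCM81 sporangia grown 5 days on 10% V8 agar at 24 °C under a 12 h light–dark cycle. Zoospores released in sterile water for 1 day at 24 °C, then chilled at 4 °C for 1 h. The suspension is mixed 1:1 with the sample in a cavity slide and kept moist; a distilled-water mix is the control. Germination is scored after 8 h at 24 °C, counting 100 spores × 4 replicates, with the experiment run twice and analysed by Duncan's test.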

Phytophthora capsici [2] = assay: Antimicrobial activity against Phytophthora capsici PCM81 assessed as zoospore germination at 1000 ppm at 24 degC for 8 hr; in short: as §1
Phytophthora capsici [3] = assay: Antimicrobial activity against Phytophthora capsici PCM81 assessed as inhibition of zoospore germination at 500 mg/L at 24 degC for 8 hr; details: for inhibition at 500 µg/mL: PCM81, 8 h; in short: as §1
Phytophthora capsici [4] = assay: Antimicrobial activity against Phytophthora capsici PCM81 assessed as zoospore germination at 100 ppm at 24 degC for 8 hr; in short: as §1

Row | SMILES | Activity (Phytophthora capsici [1]) [%] | Activity (Phytophthora capsici [2]) [%] | inhibition at 500 µg/mL (Phytophthora capsici [3]) [%] | Activity (Phytophthora capsici [4]) [%] | inhibition (Phytophthora capsici [3])
1 | O=CC1=CC=C(O)OC1 | 14.5 | 0 | 86 | 77 | 
2 | O=Cc1c[nH]c2ccccc12 [3-FORMYLINDOLE] | 0 | 0 |  | 57 | Active
3 | COCC1=C(C)C(=O)C=C(OC)C1=O | 3 | 0 | 97 | 65 | 
